ChEMBL document CHEMBL1158336, “Synthesis, antitubercular activity and docking study of novel cyclic azole substituted diphenyl ether derivatives” (2009)
In brackets after ≈: the same amount, converted by molar mass.

Tests used:
[1] = system: Mycobacterium tuberculosis; test: Antimycobacterial activity against Mycobacterium tuberculosis H37Rv at 1 ug/ml after 6 weeks; assay type: functional
Procedure, shortened: (§1)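 Lowenstein–Jensen slope method. Compounds dissolved in DMSO, diluted in DMSO, and an aliquot mixed into L.J. medium at 0.8 mL per 7.2 mL. Slopes set and sterilised at 75–80 °C for 3 days. M. tuberculosis H37Rv suspended with glass beads in sterile water and inoculated by 3 mm nichrome loop. DMSO-only and compound-free media served as controls.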

[2] = system: Mycobacterium tuberculosis; test: Antimycobacterial activity against Mycobacterium tuberculosis H37Rv after 6 weeks; assay type: functional; procedure, shortened: as §1

SMILES | Activity [1] | MIC [2]
S=c1[nH]nc(-c2ccc(Oc3ccccc3)cc2)o1 | 100% | –
c1ccc(Oc2cccc(-c3nc(-c4ccccc4)co3)c2)cc1 | 100% | –
COc1ccc(-c2coc(-c3cccc(Oc4ccccc4)c3)n2)cc1 | 100% | –
S=c1[nH]nc(-c2cccc(Oc3ccccc3)c2)n1-c1ccccc1 | 100% | –
Clc1ccc(-c2coc(-c3cccc(Oc4ccccc4)c3)n2)cc1 | 100% | –
O=C(c1ccccc1)N1N=C(c2ccccn2)CC1c1ccc(Oc2ccccc2)cc1 (centres undefined) | 100% | –
S=c1[nH]nc(-c2ccccc2Oc2ccccc2)o1 | 100% | –
S=c1[nH]nc(-c2cccc(Oc3ccccc3)c2)o1 | 100% | –
S=c1[nH]nc(-c2ccc(Oc3ccccc3)cc2)n1-c1ccccc1 | 100% | –
S=c1[nH]nc(-c2ccccc2Oc2ccccc2)n1-c1ccccc1 | 100% | –
NNC(=O)c1ccncc1 [ISONIAZID] | – | 0.01 µg/mL (≈ 0.0729 µM)
CO[C@H]1/C=C/O[C@@]2(C)Oc3c(C)c(O)c4c(O)c(c(/C=N/N5CCN(C)CC5)c(O)c4c3C2=O)NC(=O)/C(C)=C\C=C\[C@H](C)[C@H](O)[C@@H](C)[C@@H](O)[C@@H](C)[C@H](OC(C)=O)[C@@H]1C [RIFAMPIN] | – | 0.06 µg/mL (≈ 0.0729 µM)
Oc1cc(Cl)ccc1Oc1ccc(Cl)cc1Cl [TRICLOSAN] | 100% | 5 µg/mL (≈ 17.3 µM)
